Only some compounds are listed: those with a hit (about 3% of all), similar ones and a draw of the others.
MPTP inh: mitochondrial permeability transition pore inhibitors, primary screen, biochemical, isolated mouse mitochondria, absorbance; inhibition, % at 10 µM; 360,000 tested, 1.4% active; Ca2+ swelling absorbance, 30 min;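 active means inhibition of 50% or more, scaled per plate between neutral and stimulator controls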
Granule exo inh: LAMP-1 surface exposure blockers, TALL-104 cells – cell-based, flow cytometry, MLPCN library, primary screen | TALL-104 LAMP-1 surface exposure; cells stimulated with thapsigargin and PMA | 360,000 tested, 0.66% active | AID 651702, 2012 | inhibition, % at 10 µM;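 active means inhibition above about 55%, limit read from the data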
hiPSC survival: enhancers of single-cell hiPSC survival, primary screen, ATPlite luminescence. AID 602274, 2012. 100% = ROCK inhibitor wells, 0% = DMSO. survival enhancement, % at 20 µM. 360,000 tested, 0.044% active; in the data active means survival enhancement above about 18%;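 further: cells exposed to compounds for 16 hours before the ATP read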
UBC13 polyUb: UBC13 polyubiquitin chain formation inhibitors, primary screen, biochemical, TR-FRET, uHTS | Ubiquitin-conjugating enzyme E2 N (Homo sapiens), P61088 | inhibition, % at 20 µM | 330,000 tested, 0.47% active; in the data active means inhibition above about 45%, passing the limit was not always enough
Target sequence (P61088 whole entry, looked up): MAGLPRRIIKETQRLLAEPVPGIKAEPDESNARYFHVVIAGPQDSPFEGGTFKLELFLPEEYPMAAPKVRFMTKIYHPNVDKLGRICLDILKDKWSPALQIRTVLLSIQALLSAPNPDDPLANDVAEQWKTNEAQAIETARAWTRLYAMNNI
Apaf-1 inh: inhibitors of human Apaf-1 apoptosome, primary screen, biochemical, DEVD-Rh110 fluorescence, uHTS; Apoptotic protease-activating factor 1 (Homo sapiens), O14727; reconstituted apoptosome caspase-3 activity; inhibition, % at 20 µM; 330,000 tested, 0.71% active; AID 489030, 2010; active means inhibition of at least 40% at 20 µM
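Material: reconstituted apoptosome with Apaf-1, cytochrome c, caspase-9, procaspase-3, dATP; medium: pH 7.5 Hepes buffer with CHAPS, BSA, DTT; also added: cytochrome c and DEVD-Rh110 substrate; timing: 30 min plus 50 min, RT; signal: Rh110 fluorescence intensity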
beta cell repl: inducers of MIN6 beta-cell proliferation, primary screen, ATP luminescence, uHTS. proliferation, % at 10 µM. 330,000 tested, 0.29% active. MIN6 cells proliferation, ATPlite luminescence, 48 h; cells starved in 0.2% serum; 100% = growth in 10% serum;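 active means compounds whose signal lies at least 3.5 SD above the mean of all wells on their plate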
Casp3 counter: CASP3 inhibitor validation, counterassay for project on UBE2N polyubiquitination blockers, biochemical, one dose. Recombinant caspase-3, Caspase-Glo 3/7 luminescence, 60 min. shares compounds with UBC13 polyUb. 1,400 tested, 4% active. inhibition, % at 20 µM;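 active means mean inhibition across replicates above about 26%, limit read from the data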
Target sequence (P42574 whole entry, looked up): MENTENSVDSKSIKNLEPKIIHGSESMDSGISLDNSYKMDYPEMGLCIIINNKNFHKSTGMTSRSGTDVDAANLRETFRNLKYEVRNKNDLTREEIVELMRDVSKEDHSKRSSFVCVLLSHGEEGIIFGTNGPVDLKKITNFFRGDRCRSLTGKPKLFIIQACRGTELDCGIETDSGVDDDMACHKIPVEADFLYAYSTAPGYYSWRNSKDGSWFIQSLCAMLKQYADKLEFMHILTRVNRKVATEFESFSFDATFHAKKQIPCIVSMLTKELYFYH
UBC13 confirm: UBC13 polyubiquitination inhibitors, single-point retest, confirmation, biochemical, TR-FRET, single concentration; shares compounds with UBC13 polyUb; 1,400 tested, 68% active; inhibition, % at 10 µM; in the data active means inhibition above about 45%
Apaf-1 inh conf: Apaf-1 inhibitors, single-dose retest, confirmation, biochemical, fluorescence, DEVD-Rh110, 20 µM; shares compounds with Apaf-1 inh; reconstituted apoptosome, caspase-3 DEVD-Rh110 fluorescence; inhibition, % at 20 µM; 1,800 tested, 25% active;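 active means mean inhibition of at least 40% at 20 µM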
Rh110 interf inh: Rh110 fluorescence interference by putative Apaf-1 inhibitors, confirmation, artefact control for Apaf-1 inhibitor project, biochemical, 20 µM; 1,800 tested, under 10 active; quenched caspase reaction; activation (fluorescence interference), % at 20 µM; shares compounds with Apaf-1 inh;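 active means signal rise of 40% or more at 20 µM, treated as a fluorescence artifact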
Fluor interf inh: fluorescence interference of Apaf-1 inhibitor hits, dose response, artefact control for Apaf-1 inhibitor project | IC50, µM | 460 tested, under 10 active | fluorescence interference counterscreen, Apaf-1 assay format | shares compounds with Apaf-1 inh; call rule not given here
Of the large screens only hits and unclear results are named; the others gave an inactive call (follow-up assays come after a bar, where shown).

COc1ccccc1C(CNC(=O)CNC(=O)c1ccccc1Cl)N1CCCC1 (configuration not stated)	UBC13 polyUb 51, Apaf-1 inh 61 | Casp3 counter inactive | UBC13 confirm 62 | Apaf-1 inh conf 43 | Rh110 interf inh inactive | Fluor interf inh inactive
CCOC(=O)C(C(=O)OCC)c1c([N+](=O)[O-])c(=O)n2c3c(cccc13)CCC2	none
C#CCOCCOCCOCCNc1nc(N2CCN(C(=O)CCCCCCCCCCNC(=O)[C@@H](CCSC)n3cc(CCO)nn3)CC2)nc(N2CCN(C(=O)CCCCCCCCCCNC(=O)[C@H](CO)n3cc(CCCCCN)nn3)CC2)n1	UBC13 polyUb 117.6, Apaf-1 inh 71.1 | Casp3 counter inactive | UBC13 confirm 122.7 | Apaf-1 inh conf 40.2 | Rh110 interf inh inactive | Fluor interf inh inactive
COC(=O)N(C)C[C@H]1OCc2cnnn2CCCC(=O)N([C@@H](C)CO)C[C@H]1C	none (no result: UBC13 polyUb, Apaf-1 inh, beta cell repl)
O=[N+]([O-])c1ccccc1S(=O)(=O)N1CCN(C2CCN(Cc3ccccc3)CC2)CC1	none
COc1ccc(OC)c(NC(=O)COc2ccc(S(=O)(=O)N3CCCC3)cc2)c1	none
CCn1c(=O)c2cc(C(=O)NC(C)C)sc2c2ccccc21	none
COC(=O)C1=C(C)N(Cc2ccccc2)C(=NCc2cc(OC)c(OC)c(OC)c2)N[C@H]1c1ccc(Br)cc1	UBC13 polyUb 55, Apaf-1 inh 55 | Casp3 counter inactive | UBC13 confirm 48 | Apaf-1 inh conf inactive | Rh110 interf inh inactive
C#CCOCCOCCOCCNc1nc(N2CCN(C(=O)CCCCCCCCCCNC(=O)Cn3cc(CCCCCN)nn3)CC2)nc(N2CCN(C(=O)CCCCCCCCCCNC(=O)[C@@H]([C@H](C)O)n3cc(C)nn3)CC2)n1	UBC13 polyUb 116, Apaf-1 inh 49 | Casp3 counter inactive | UBC13 confirm 118 | Apaf-1 inh conf 40 | Rh110 interf inh inactive | Fluor interf inh inactive
COc1ccc2nc(C)cc(SCC(=O)N/N=C/c3ccccc3)c2c1	none
CCCCCc1cc(=O)oc2c(C(CCN3CCCC3)c3ccc(N(C)C)cc3)c(OC)cc(OC)c12 (configuration not stated)	UBC13 polyUb 82, Apaf-1 inh 45 | Casp3 counter inactive | UBC13 confirm inactive | Apaf-1 inh conf inactive | Rh110 interf inh inactive
c1ccc2c(C[C@@H]3CNCCN3CCCCC3CCCCC3)cccc2c1	UBC13 polyUb 74, Apaf-1 inh 71 | Casp3 counter inactive | UBC13 confirm 61 | Apaf-1 inh conf inactive | Rh110 interf inh inactive
COc1ccccc1NC(=O)COc1ccc2c(c1)OCO2	none
CCCCCCCCCCCCCCCC[n+]1cccc(C(=O)N(CC)CC)c1	UBC13 polyUb 70, Apaf-1 inh 74 | Casp3 counter inactive | UBC13 confirm 94 | Apaf-1 inh conf 72 | Rh110 interf inh inactive | Fluor interf inh inactive
CCCCNC(=O)C1C(c2ccc(C(F)(F)F)cc2)=Nc2ccccc2N1C(=O)c1ccc2nc(C)[nH]c2c1 (configuration not stated)	none (no result: hiPSC survival, UBC13 polyUb, Apaf-1 inh, beta cell repl)
COc1cc2nc(N3CCNCC3)nc(N)c2cc1OC	UBC13 polyUb 107, Apaf-1 inh 61 | Casp3 counter inactive | UBC13 confirm 118 | Apaf-1 inh conf 66 | Rh110 interf inh inactive | Fluor interf inh inactive
C/C(=N\OCC(=O)OCC(=O)N(C)c1ccccc1)c1ccc2c(c1)OCO2	none
Cc1cc(C)c(OCC(=O)OCC(=O)N2CCN(C(=O)c3ccco3)CC2)c(C)c1	none
C#CCOCCOCCOCCNc1nc(N2CCN(C(=O)[C@H](CCCCN)n3cc(CN)nn3)CC2)nc(N2CCN(C(=O)[C@H](CCCCN)n3cc(CN)nn3)CC2)n1	UBC13 polyUb 103.2, Apaf-1 inh 44.1 | Casp3 counter inactive | UBC13 confirm 111.7 | Apaf-1 inh conf inactive | Rh110 interf inh inactive
CCN1C(=O)CC(c2ccccc2)N(C2CCCC2)c2nc(Nc3ccc(C(=O)NC4CCN(C)CC4)cc3OC)ncc21 (configuration not stated)	UBC13 polyUb 61.0, Apaf-1 inh 69.5 | Casp3 counter inactive | UBC13 confirm inactive | Apaf-1 inh conf inactive | Rh110 interf inh inactive
CC(OC(=O)CCOc1ccccc1)C(=O)Nc1ccc(Cl)cn1 (configuration not stated)	none
